The text below walks through data of publication PMC4777260 (Pharmacology Research & Perspectives, 2016).

Data set [1] can be described thus: Rat pharmacokinetics. The conditions noted are these: in vivo.
In data set [2] the test system is rat cuticle bleeding time (CBT). Description: Rat cuticle bleeding time. It is filed as in vivo. The method in brief:
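Same anaesthetised, IV bolus-plus-infusion rats as the shunt study. Five minutes after shunt placement, two hind-paw toe cuticles were cut at the quick. The paw was immersed in 37° lactated Ringer's, and time to bleeding cessation was recorded (10 min maximum). A linear model of CBT versus plasma concentration treated 600 s values as right-censored. Median and 5th/95th percentiles were simulated from parameter standard errors.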

For data set [3], the system named is rat arteriovenous shunt (AVS/thrombosis). Nature of the data set: Rat arteriovenous shunt. It is filed as in vivo. Put shortly:
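Male Sprague Dawley rats (350–400 g) were anaesthetised with thiobutabarbital. Test compound or vehicle (35% w/v hydroxypropyl-β-cyclodextrin, 10 mmol/L phosphate buffer) was given as an IV bolus plus constant infusion: five doses, n ≥ 10/group, blinded. At 15 min, a carotid–jugular shunt with silk thread ran 15 min. CW = thread weight gain. A vehicle-proportional Imax model was fitted to CW versus plasma concentration.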

Data set [4] concerns fIIa formation (thrombin generation). Description: Ex vivo thrombin generation assay. It is filed as in vivo, rat. The note with it: TF 1, 5, 20 pmol/L trigger.
The target in data set [5] is rat fIXa (Rattus norvegicus, UniProt P16296). Description: fIXa inhibition constant. It is filed as biochemical.
Data set [6] can be described thus: Fraction unbound in plasma by equilibrium dialysis, human. The format is in vitro ADME. The method in brief:
(§1)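 Plasma fraction unbound was determined by equilibrium dialysis in triplicate. Its standard error fed simulations of clinically relevant concentration ranges.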

Data set [7] has as its system aPTT. Nature of the data set: Ex vivo activated partial thromboplastin time. The format is in vivo, rat. The note with it: plasma collected post-AVS, small molecule study. The method in brief: (§2)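 Rats received a steady-state IV bolus-plus-infusion. A terminal blood sample was taken after the shunt and bleeding procedures into sodium citrate (11 mmol/L final). It was centrifuged at 2500g, 4°C, 15 min. One platelet-poor plasma aliquot was used for clotting times and the other for plasma drug concentration.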

Data set [8] has as its system fXa. Description: Calculated fXa enzyme occupancy. More on the design: species or system human. The note with it: C min 107 ng/mL, 5 mg BID SPAF dose.
Data set [9] deals with PT. Nature of the data set: Ex vivo prothrombin time. It is filed as in vivo, rat. The conditions noted are these: plasma collected post-AVS, small molecule study. The method in brief: as §2
For data set [10], the system named is fXa. Nature of the data set: Calculated fXa enzyme occupancy. The conditions noted are these: rat AVS.
Data set [11] addresses Human fIXa (Homo sapiens, UniProt P00740). Description: fIXa inhibition constant. The format is biochemical.
A short description of data set [12]: Fraction unbound in plasma by equilibrium dialysis, rat. The format is in vitro ADME. The method in brief: as §1
Data set [13] relates to fXa. The note with it: equal fXa occupancy human/rat.

The structures appear in SMILES notation.

Sequence of Human fIXa (P00740 227-461 limits assumed): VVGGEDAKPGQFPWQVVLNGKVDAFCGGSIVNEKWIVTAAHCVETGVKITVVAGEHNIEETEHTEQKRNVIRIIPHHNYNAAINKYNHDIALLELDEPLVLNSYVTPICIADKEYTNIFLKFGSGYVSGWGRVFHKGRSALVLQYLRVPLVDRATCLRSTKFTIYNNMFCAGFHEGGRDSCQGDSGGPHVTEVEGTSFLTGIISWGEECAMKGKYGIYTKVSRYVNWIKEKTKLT
Sequence of Human fIXa (P00740 47-191 partner limits assumed): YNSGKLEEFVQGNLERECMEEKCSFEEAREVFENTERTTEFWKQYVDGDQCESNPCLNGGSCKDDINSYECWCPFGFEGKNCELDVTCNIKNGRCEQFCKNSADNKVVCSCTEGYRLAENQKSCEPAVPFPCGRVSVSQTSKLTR
Sequence of rat fIXa (P16296 228-462 limits assumed): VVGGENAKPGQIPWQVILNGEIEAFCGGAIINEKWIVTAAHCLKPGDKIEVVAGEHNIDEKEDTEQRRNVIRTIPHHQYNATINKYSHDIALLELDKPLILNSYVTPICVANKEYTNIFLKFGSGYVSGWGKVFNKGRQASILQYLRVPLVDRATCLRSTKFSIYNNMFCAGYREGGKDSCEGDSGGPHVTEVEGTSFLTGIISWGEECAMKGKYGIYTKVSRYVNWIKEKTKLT
Sequence of rat fIXa (P16296 40-185 partner limits assumed): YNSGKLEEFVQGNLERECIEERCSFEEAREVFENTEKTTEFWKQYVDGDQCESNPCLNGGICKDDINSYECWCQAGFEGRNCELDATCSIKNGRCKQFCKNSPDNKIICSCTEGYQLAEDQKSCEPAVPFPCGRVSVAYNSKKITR

One may read the clearance as the rate of elimination divided by the concentration. A high value points to a high capacity for elimination. As usually defined, the half-life is the time needed for the level to fall by half in the phase considered. Lower therefore signals rapid decline. In general, Ki refers to a measure of affinity in units of concentration, obtained from inhibition or displacement. Low readings indicate a stronger hold on the target, high ones a looser hold on the target. The term fraction unbound denotes the share of the substance not bound to proteins or other matrix. Read a low fraction unbound as extensive binding. In turn, `COc1ccc(-n2nc(C(N)=O)c3c2C(=O)N(c2ccc(N4CCCCC4=O)cc2)CC3)cc1` [Apixaban] yielded a clearance in data set [1] of 12 mL/min/kg. In data set [1], this compound had a half-life of 51.6 min. The “animals that reached the limit of the CBT assay (600 sec)” value in data set [2] (higher doses) was found to be 17. The “Slope (slope of the drug effect on bleeding time)” value in data set [2] (linear PK/PD model of CBT vs rat plasma concentration) is listed as 29.6. Moreover, the “effect on CBT vs vehicle (in words)” value in data set [2] (two effective doses A4, A5) is “significant prolongation of the CBT”. The “target CW corresponding to the apixaban clinical C min” value in data set [3] (PK/PD model simulation at rat equivalent of clinical C min) is 16 (12–24) mg. For the same compound, the “CW reduction vs vehicle (in words)” value in [3] (two highest doses A4 (3/3.75 mg/kg), A5 (8/10.2 mg/kg)) was “significant CW reduction”. For the same compound, in data set [3] (vehicle-proportional Imax PK/PD model of CW vs rat plasma concentration), the “I max (maximal inhibition of CW)” value is given as 0.946. Moreover, the “activity in TGA (in words)” value in data set [4] is listed as “activity was constant across the TF concentration tested”. Also, the Ki in data set [5] and in [11] was greater than 30 µM each time. In addition, the fraction unbound in data set [6] is 0.093 ± 0.013; in data set [12] it was 0.019. Besides, the “effect on aPTT (in words)” value in [7] is given as “concentration‐dependent increase”. Also, the “calculated EO achieved at median C min” value in data set [8] is listed as 99.2%. Moreover, in [9], the “effect on PT (in words)” value is on record as “concentration‐dependent increase”. The “fXa EO required to ensure CW <50 mg in all animals” value in [10] is greater than 99%. The “predicted rat equivalent of C avg” value in data set [13] was 24 µM.
